According to ChEMBL document CHEMBL1687781, “Comparative biochemical and computational study of the role of naturally occurring mutations at Ambler positions 104 and 170 in GES β-lactamases” (Antimicrob Agents Chemother, 2010):
Converted amounts (≈) assume the structure as drawn.

Legend:
[1] = Activity of Beta-lactamase GES-7 K104, G170 mutant
How it was run: (§1)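 Purified GES enzymes, released by mild sonication in 20 mM Tris pH 8.0, then Q-Sepharose and S-Sepharose chromatography, >95% pure by SDS-PAGE, in 50 mM KPi pH 7.6. Protein measured by Bradford. β-Lactam substrates hydrolysed at various concentrations, 25°C, in 50 mM NaCl, 50 mM MOPS pH 7.0.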

[2] = Activity of Beta-lactamase GES-1 E104, G170 mutant; how it was run: as §1
[3] = Ratio of Kcat to Km for Beta-lactamase GES-2 E104, N170 mutant; how it was run: as §1
[4] = Activity of Beta-lactamase GES-5 E104, S170 mutant; how it was run: as §1
[5] = Ratio of Kcat to Km for Beta-lactamase GES-7 K104, G170 mutant; how it was run: as §1
[6] = Ratio of Kcat to Km for Beta-lactamase GES-5 E104, S170 mutant; how it was run: as §1
[7] = Ratio of Kcat to Km for Beta-lactamase GES-6 K104, S170 mutant; how it was run: as §1
[8] = Activity of Beta-lactamase GES-13 K104, N170 mutant; how it was run: as §1
[9] = Ratio of Kcat to Km for Beta-lactamase GES-13 K104, N170 mutant; how it was run: as §1
[10] = Activity of Beta-lactamase GES-2 E104, N170 mutant; how it was run: as §1
[11] = Activity of Beta-lactamase GES-6 K104, S170 mutant; how it was run: as §1
[12] = Ratio of Kcat to Km for Beta-lactamase GES-1 E104, G170 mutant; how it was run: as §1
Escherichia coli [13] = test: Antimicrobial activity against Escherichia coli DH5[alpha] transformed with pAC-ges1 plasmid encoding Beta-lactamase GES-13 K104, N170 mutant in presence of clavulanic acid at compound/inhibitor ratio of 2:1 by Etest method; format: functional
How it was run: (§2)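 E. coli DH5α host, either untransformed or carrying pACYC184-based clones of the GES variant genes. MICs of penicillin–clavulanate combinations were read by Etest following the manufacturer's recommendations, with penicillin and inhibitor at a 2:1 ratio.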

Escherichia coli [14] = test: Antimicrobial activity against Escherichia coli DH5[alpha] transformed with pAC-ges1 plasmid encoding Beta-lactamase GES-2 E104, N170 mutant in presence of clavulanic acid at compound/inhibitor ratio of 2:1 by Etest method; format: functional; how it was run: as §2
Escherichia coli [15] = test: Antimicrobial activity against Escherichia coli DH5[alpha] transformed with pAC-ges1 plasmid encoding Beta-lactamase GES-6 K104, S170 mutant in presence of clavulanic acid at compound/inhibitor ratio of 2:1 by Etest method; format: functional; how it was run: as §2
Escherichia coli [16] = test: Antimicrobial activity against Escherichia coli DH5[alpha] in presence of clavulanic acid at compound/inhibitor ratio of 2:1 by Etest method; format: functional; how it was run: as §2
Escherichia coli [17] = test: Antimicrobial activity against Escherichia coli DH5[alpha] transformed with pAC-ges1 plasmid encoding Beta-lactamase GES-5 E104, S170 mutant in presence of clavulanic acid at compound/inhibitor ratio of 2:1; format: functional; how it was run: as §2
Escherichia coli [18] = test: Antimicrobial activity against Escherichia coli DH5[alpha] transformed with pAC-ges1 plasmid encoding Beta-lactamase GES-7 K104, G170 mutant in presence of clavulanic acid at compound/inhibitor ratio of 2:1 by Etest method; format: functional; how it was run: as §2
Escherichia coli [19] = test: Antimicrobial activity against Escherichia coli DH5[alpha] transformed with pAC-ges1 plasmid encoding Beta-lactamase GES-1 E104, G170 mutant in presence of clavulanic acid at compound/inhibitor ratio of 2:1 by Etest method; format: functional; how it was run: as §2
Escherichia coli [20] = test: Antimicrobial activity against Escherichia coli DH5[alpha] transformed with pAC-ges1 plasmid encoding Beta-lactamase GES-1 E104, G170 mutant by Etest method; format: functional
Escherichia coli [21] = test: Antimicrobial activity against Escherichia coli DH5[alpha] transformed with pAC-ges1 plasmid encoding Beta-lactamase GES-7 K104, G170 mutant by Etest method; format: functional
Escherichia coli [22] = test: Antimicrobial activity against Escherichia coli DH5[alpha] transformed with pAC-ges1 plasmid encoding Beta-lactamase GES-13 K104, N170 mutant by Etest method; format: functional
Escherichia coli [23] = test: Antimicrobial activity against Escherichia coli DH5[alpha] transformed with pAC-ges1 plasmid encoding Beta-lactamase GES-6 K104, S170 mutant by Etest method; format: functional
Escherichia coli [24] = test: Antimicrobial activity against Escherichia coli DH5[alpha] transformed with pAC-ges1 plasmid encoding Beta-lactamase GES-2 E104, N170 mutant by Etest method; format: functional
Escherichia coli [25] = test: Antimicrobial activity against Escherichia coli DH5[alpha] transformed with pAC-ges1 plasmid encoding Beta-lactamase GES-5 E104, S170 mutant by Etest method; format: functional
Escherichia coli [26] = test: Antimicrobial activity against Escherichia coli DH5[alpha] by Etest method; format: functional

Row | Compound | Km [1] | kcat [1] | Km [2] | kcat [2] | Km [4] | kcat [4] | kcat/Km [5] | kcat/Km [6] | kcat/Km [7] | Km [8] | kcat [8] | kcat/Km [9] | Km [11] | kcat [11] | MIC (Escherichia coli [20]) | MIC (Escherichia coli [21]) | MIC (Escherichia coli [22]) | MIC (Escherichia coli [23]) | MIC (Escherichia coli [24]) | MIC (Escherichia coli [25]) | also measured
1 | CC1(C)S[C@@H]2[C@H](NC(=O)Cc3ccccc3)C(=O)N2[C@H]1C(=O)O | 39 µM | 14.2 s⁻¹ | 120 µM | 30.5 s⁻¹ | 88.9 µM | 28.6 s⁻¹ | 360000 M⁻¹ s⁻¹ | 320000 M⁻¹ s⁻¹ | 420000 M⁻¹ s⁻¹ | 139 µM | 13.5 s⁻¹ | 100000 M⁻¹ s⁻¹ | 64.2 µM | 27.2 s⁻¹ | – | – | – | – | – | – | kcat/Km [3]: 70000 M⁻¹ s⁻¹; Km [10]: 87.6 µM; kcat [10]: 5.75 s⁻¹; kcat/Km [12]: 260000 M⁻¹ s⁻¹
2 | CC1(C)S[C@@H]2[C@H](NC(=O)[C@H](N)c3ccc(O)cc3)C(=O)N2[C@H]1C(=O)O [AMOXICILLIN] | – | – | – | – | – | – | – | – | – | – | – | – | – | – | – | – | – | – | – | – | MIC (Escherichia coli [13]): 3 µg/mL; MIC (Escherichia coli [14]): 3 µg/mL; MIC (Escherichia coli [15]): 32 µg/mL; MIC (Escherichia coli [16]): 2 µg/mL; MIC (Escherichia coli [17]): 16 µg/mL; MIC (Escherichia coli [18]): 32 µg/mL; MIC (Escherichia coli [19]): 8 µg/mL
3 | CC1(C)S[C@@H]2[C@H](NC(=O)[C@H](N)c3ccccc3)C(=O)N2[C@H]1C(=O)O [AMPICILLIN] | – | – | – | – | – | – | – | – | – | – | – | – | – | – | > 256 µg/mL | > 256 µg/mL | > 256 µg/mL | > 256 µg/mL | > 256 µg/mL | > 256 µg/mL | –
4 | C[C@H]1[C@H](NC(=O)/C(=N\OC(C)(C)C(=O)O)c2csc(N)n2)C(=O)N1S(=O)(=O)O [AZTREONAM] | 241 µM | 45.5 s⁻¹ | – | – | – | – | 190000 M⁻¹ s⁻¹ | – | – | 405 µM | 35.6 s⁻¹ | 90000 M⁻¹ s⁻¹ | – | – | 0.094 µg/mL (≈ 0.216 µM) | 2 µg/mL (≈ 4.59 µM) | 2 µg/mL (≈ 4.59 µM) | 0.094 µg/mL (≈ 0.216 µM) | 0.032 µg/mL (≈ 0.0735 µM) | 0.032 µg/mL (≈ 0.0735 µM) | –
5 | CO/N=C(\C(=O)N[C@@H]1C(=O)N2C(C(=O)O)=C(COC(C)=O)CS[C@H]12)c1csc(N)n1 [CEFOTAXIME] | 81.6 µM | 31.4 s⁻¹ | 152 µM | 56.8 s⁻¹ | 133 µM | 3.55 s⁻¹ | 380000 M⁻¹ s⁻¹ | 30000 M⁻¹ s⁻¹ | 50000 M⁻¹ s⁻¹ | 63.4 µM | 69 s⁻¹ | 1.09e+06 M⁻¹ s⁻¹ | 95.6 µM | 5.1 s⁻¹ | 1 µg/mL (≈ 2.2 µM) | 1.5 µg/mL (≈ 3.29 µM) | 3 µg/mL (≈ 6.59 µM) | 0.125 µg/mL (≈ 0.274 µM) | 0.75 µg/mL (≈ 1.65 µM) | 0.125 µg/mL (≈ 0.274 µM) | kcat/Km [3]: 140000 M⁻¹ s⁻¹; MIC (Escherichia coli [26]): 0.032 µg/mL (≈ 0.0703 µM); Km [10]: 261 µM; kcat [10]: 37.2 s⁻¹; kcat/Km [12]: 370000 M⁻¹ s⁻¹
6 | CO[C@@]1(NC(=O)Cc2cccs2)C(=O)N2C(C(=O)O)=C(COC(N)=O)CS[C@@H]21 [CEFOXITIN] | – | – | – | – | 221 µM | 7.5 s⁻¹ | – | 30000 M⁻¹ s⁻¹ | 150000 M⁻¹ s⁻¹ | – | – | – | 82.3 µM | 12.1 s⁻¹ | 3 µg/mL (≈ 7.02 µM) | 3 µg/mL (≈ 7.02 µM) | 3 µg/mL (≈ 7.02 µM) | 48 µg/mL (≈ 112 µM) | 3 µg/mL (≈ 7.02 µM) | 16 µg/mL (≈ 37.4 µM) | MIC (Escherichia coli [26]): 2 µg/mL (≈ 4.68 µM)
